In ChEMBL document CHEMBL1142454, “Synthesis and evaluation of novel 4-amino-4,6-androstadiene-3,17-dione: an analog of formestane” (2008):

Legend:
Design in all cases: scale not given: the % may be the effect or the level left
SK-MEL-2 = experiment: Antitumor activity against human SK-MEL-2 cells assessed as reduction of cell growth at 10 uM after 48 hrs by SRB assay; assay type: functional
Summary of the method: (§1)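 NCI 60-cell-line primary screen, single dose 10^-5 M (final). Cells grown in RPMI 1640 with 5% FBS and 2 mM L-glutamine, seeded at 5000–40,000 cells/well and preincubated 24 h at 37 °C, 5% CO2. Compound is dissolved in DMSO, diluted in medium with gentamicin, and exposed 48 h. Cells are fixed with 10% TCA (final) and stained with 0.4% SRB; absorbance is read at 515 nm. Readout is growth percentage.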

LOX IMVI = experiment: Antitumor activity against human LOXIMVI cells assessed as reduction of cell growth at 10 uM after 48 hrs by SRB assay; assay type: functional; summary of the method: as §1
SN12C = experiment: Antitumor activity against human SN12C cells assessed as reduction of cell growth at 10 uM after 48 hrs by SRB assay; assay type: functional; summary of the method: as §1
RXF 393 = experiment: Antitumor activity against human RXF 393 cells assessed as reduction of cell growth at 10 uM after 48 hrs by SRB assay; assay type: functional; summary of the method: as §1
A498 = experiment: Antitumor activity against human A-498 cells assessed as reduction of cell growth at 10 uM after 48 hrs by SRB assay; assay type: functional; summary of the method: as §1
[1] = Antitumor activity against human 786-O cells assessed as reduction of cell growth at 10 uM after 48 hrs by SRB assay; assay type: functional, 786-0; summary of the method: as §1
RPMI-8226 = experiment: Antitumor activity against human RPMI 8226 cells assessed as reduction of cell growth at 10 uM after 48 hrs by SRB assay; assay type: functional; summary of the method: as §1
SK-OV-3 = experiment: Antitumor activity against human SKOV3 cells assessed as reduction of cell growth at 10 uM after 48 hrs by SRB assay; assay type: functional; summary of the method: as §1
OVCAR-8 = experiment: Antitumor activity against human OVCAR8 cells assessed as reduction of cell growth at 10 uM after 48 hrs by SRB assay; assay type: functional; summary of the method: as §1
OVCAR-3 = experiment: Antitumor activity against human OVCAR-3 cells assessed as reduction of cell growth at 10 uM after 48 hrs by SRB assay; assay type: functional; summary of the method: as §1
MCF7 = experiment: Antitumor activity against human doxorubicin-resistant MCF7 cells assessed as reduction of cell growth at 10 uM after 48 hrs by SRB assay; assay type: functional
Summary of the method: (§2)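 NCI-60 one-dose primary screen at 10^-5 M final. Cells grown in RPMI 1640 with 5% FBS and 2 mM L-glutamine, plated at 5000–40,000 cells/well and preincubated 24 h at 37 °C, 5% CO2. Drug stocks in DMSO, diluted in medium with gentamicin. Exposure 48 h, then fixed in situ with TCA (10% final) for 60 min at 4 °C. Stained with 0.4% SRB in 1% acetic acid, bound dye solubilized in 10 mM trizma base, absorbance read at 515 nm. Reported as mean growth percent; negative values indicate cell kill.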

MDA-MB-435 = experiment: Antitumor activity against human MDA-MB-435 cells assessed as reduction of cell growth at 10 uM after 48 hrs by SRB assay; assay type: functional; summary of the method: as §1
[2] = Antitumor activity against human Hs 578T cells assessed as reduction of cell growth at 10 uM after 48 hrs by SRB assay; assay type: functional; summary of the method: as §1
BT-549 = experiment: Antitumor activity against human BT-549 cells assessed as reduction of cell growth at 10 uM after 48 hrs by SRB assay; assay type: functional; summary of the method: as §1
HT-29 = experiment: Antitumor activity against human HT-29 cells assessed as reduction of cell growth at 10 uM after 48 hrs by SRB assay; assay type: functional; summary of the method: as §1
[3] = Antitumor activity against human HCT 116 cells assessed as reduction of cell growth at 10 uM after 48 hrs by SRB assay; assay type: functional; summary of the method: as §1
COLO 205 = experiment: Antitumor activity against human COLO205 cells assessed as reduction of cell growth at 10 uM after 48 hrs by SRB assay; assay type: functional; summary of the method: as §1
NCI-H23 = experiment: Antitumor activity against human NCI-H23 cells assessed as reduction of cell growth at 10 uM after 48 hrs by SRB assay; assay type: functional; summary of the method: as §1
HOP-92 = experiment: Antitumor activity against human HOP-92 cells assessed as reduction of cell growth at 10 uM after 48 hrs by SRB assay; assay type: functional; summary of the method: as §1
EKVX = experiment: Antitumor activity against human EKVX cells assessed as reduction of cell growth at 10 uM after 48 hrs by SRB assay; assay type: functional; summary of the method: as §1
SNB-75 = experiment: Antitumor activity against human SNB75 cells assessed as reduction of cell growth at 10 uM after 48 hrs by SRB assay; assay type: functional; summary of the method: as §1
U-251 = experiment: Antitumor activity against human U251 cells assessed as reduction of cell growth at 10 uM after 48 hrs by SRB assay; assay type: functional; summary of the method: as §2

Structure (SMILES) | Activity (SK-MEL-2) [%] | Activity (LOX IMVI) [%] | Activity (SN12C) [%] | Activity (RXF 393) [%] | Activity (A498) [%] | Activity [1] [%] | Activity (SK-OV-3) [%] | Activity (OVCAR-8) [%] | Activity (OVCAR-3) [%] | Activity (MCF7) [%] | Activity (MDA-MB-435) [%] | Activity [2] [%] | Activity (BT-549) [%] | Activity (HT-29) [%] | Activity [3] [%] | Activity (COLO 205) [%] | Activity (NCI-H23) [%] | Activity (HOP-92) [%] | Activity (EKVX) [%] | Activity (SNB-75) [%] | other results
C[C@]12CCC(=O)C(N)=C1C=C[C@@H]1[C@@H]2CC[C@]2(C)C(=O)CC[C@@H]12.Cl | 74.41 | 60.57 | 88.53 | 95.21 | 99.19 | 89.28 | 120.27 | 44.03 | 64.57 | 68.71 | 112.52 | 112.26 | 82.63 | 51.17 | 6.15 | 121.26 | 74.07 | 61.94 | 97.99 | 94.19 | Activity (RPMI-8226): -18.11%; Activity (U-251): 54.19%
C[C@]12CC[C@H]3[C@@H](CCC4=CC(=O)CC[C@@]43CF)[C@@H]1CCC2=O | 97.19 | 96.65 | 113.5 | 67.71 | 111.1 | 105.6 | 120.5 | 94.26 | 119.07 | 107.98 | 100.91 | 127.96 | 97.23 | 116.4 | 110.19 | 134.97 | 106.48 | 113.59 | 94.85 | 90.07 | Activity (U-251): 111.4%
C[C@]12CCC(=O)C(Oc3ccccc3)=C1CC[C@@H]1[C@@H]2CC[C@]2(C)C(=O)CC[C@@H]12 | 82.37 | 101.44 | 90.07 | 107.93 | 103 | 100.78 | 117.4 | 93.48 | 121.39 | 90.34 | 113.61 | 103.5 | 110.1 | 100.27 | 99.87 | 115.44 | 97.57 | 87.06 | 104.06 | 91.11 | Activity (RPMI-8226): 87.07%; Activity (U-251): 91.35%
CCOC1=C2CC[C@@H]3[C@H](CC[C@]4(C)C(=O)CC[C@@H]34)[C@@]2(C)CCC1=O | 94.48 | 100.3 | 110.6 | 117.9 | 105.6 | 103.4 | 111.3 | 98.96 | 128.63 | 97.45 | 104.79 | 118.13 | 93.87 | 98.16 | 103.2 | 132.65 | 101.11 | 92.93 | 111.14 | 79.71 | 
